Results on 3 substances are retold here after ChEMBL document CHEMBL4765236, “Insights into the Antimicrobial Activity and Cytotoxicity of Engineered α-Helical Peptide Amphiphiles” (J Med Chem, 2016).

The test system of data set [1] is Escherichia coli. The data set can be described thus: Induction of morphological changes in Escherichia coli O157:H7 CICC 21530 assessed as intracellular changes at 1 times MIC after 60 mins by TEM analysis. Type of data set: functional, organism-based.
For data set [2], the system named is HepG2. The data set can be described thus: Induction of ROS generation in human HepG2 cells assessed as increase in fluorescence intensity up to 32 uM incubated for 8 hrs by DCFH-DA staining-based fluorescence analysis. Type of data set: functional, cell-based. The conditions noted are these: dose microM <=32, time 8.0 hrs.
The subject of data set [3] is Escherichia coli. The data set can be described thus: Induction of morphological changes in Escherichia coli O157:H7 CICC 21530 assessed as membrane alteration at 1 times MIC after 60 mins by TEM analysis. Type of data set: functional, organism-based.
Data set [4] relates to HepG2. The data set can be described thus: Induction of ROS generation in human HepG2 cells assessed as increase in visual fluorescence intensity up to 32 uM measured at 2 hr by DCFH-DA staining-based fluorescence analysis. The conditions noted are these: dose microM <=32, time 2.0 hrs. Type of data set: functional, cell-based.
The subject of data set [5] is HepG2. The data set can be described thus: Induction of morphological changes in human HepG2 cells assessed as appearance of rounded cells at 32 uM after 24 hrs by SEM analysis. Type of data set: functional, cell-based.
Data set [6] has as its system HepG2. The data set can be described thus: Induction of morphological changes in human HepG2 cells assessed as roughness of cell membrane at 32 uM after 24 hrs by SEM analysis. The data set is classed as functional, cell-based.
In data set [7] the test system is Escherichia coli. The data set can be described thus: Bactericidal activity against Escherichia coli O157:H7 CICC 21530 assessed as bacterial killing at 1 times MIC measured within 5 mins by time kill assay. The conditions noted are these: time min <5. The data set is classed as functional, organism-based.
Data set [8] in a line: Drug distribution in human HepG2 cells assessed as fluorescence signal in presence of FITC-labelled peptide at 32 uM measured after 8 hrs by DAPI staining based confocal microscopy. The data set is classed as ADME, cell-based. The conditions noted are these: hepg2, 8 h. The gist of the method: (§1)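 HepG2 cells incubated with FITC-labelled peptide at 32 µM. Fluorescence distribution imaged by confocal laser-scanning microscopy at intervals (1, 4 and 8 h).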

In data set [9] the test system is Escherichia coli. The data set can be described thus: Induction of morphological changes in Escherichia coli O157:H7 CICC 21530 assessed as membrane damage at 1 times MIC after 60 mins by TEM analysis. The data set is classed as functional, organism-based.
Data set [10] relates to Staphylococcus aureus. Description: Induction of morphological changes in Staphylococcus aureus ATCC 29213 assessed as outflow of cytoplasm at 1 times MIC after 60 mins by TEM analysis. Type of data set: functional, organism-based.
Data set [11] relates to HepG2. The data set can be described thus: Induction of morphological changes in human HepG2 cells assessed as cell disruption at 32 uM after 24 hrs by SEM analysis. Type of data set: functional, cell-based.
Data set [12] has as its system HepG2. The data set can be described thus: Induction of morphological changes in human HepG2 cells assessed as shriveled cells at 32 uM after 24 hrs by SEM analysis. The data set is classed as functional, cell-based.
Data set [13] is described as follows: Drug localization in nucleus of human HepG2 cells assessed as fluorescent signal in presence of FITC-labelled peptide at 32 uM incubated for 4 hrs by DAPI staining based confocal microscopy. Type of data set: ADME, subcellular. The conditions noted are these: hepg2, 4 h. The gist of the method:
as §1

Data set [14] concerns HepG2. The data set can be described thus: Induction of morphological changes in human HepG2 cells assessed as appearance of crimped boundaries at 32 uM after 24 hrs by SEM analysis. The data set is classed as functional, cell-based.
Data set [15] concerns HepG2. The data set can be described thus: Induction of apoptosis in human HepG2 cells assessed as nuclear fragmentation at 32 uM measured after 8 hrs by DAPI staining based confocal microscopy. The data set is classed as functional, cell-based. The gist of the method: (§2)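 HepG2 cells treated with 32 µM peptide for 2, 4 or 8 h and stained with DAPI. Nuclear morphology imaged by confocal microscopy, with untreated cells as control.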

In data set [16] the test system is Staphylococcus aureus. Description: Bactericidal activity against Staphylococcus aureus ATCC 29213 assessed as bacterial killing at 1 times MIC measured within 5 mins by time kill assay. The data set is classed as functional, organism-based. The conditions noted are these: time min <5. Put shortly:
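Log-phase S. aureus 29213 exposed to peptide at 1 × MIC in 10 mM PBS pH 7.4 at 37 °C for 0-90 min. Aliquots taken at fixed intervals, diluted and plated on nutrient agar, and colonies counted after 18 h at 37 °C. Average of three independent assays.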

The nature of data set [17]: Drug localization in cell membrane of human HepG2 cells assessed as green fluorescent signal in presence of FITC-labelled peptide at 32 uM measured up to 8 hrs by DAPI staining based confocal microscopy. The data set is classed as ADME, cell membranes. The conditions noted are these: hepg2, 8 h. The gist of the method: as §1
Data set [18] concerns HepG2. The data set can be described thus: Induction of apoptosis in human HepG2 cells assessed as nuclei condensation at 32 uM incubated for 2 to 4 hrs by DAPI-staining based confocal microscopy analysis. The data set is classed as functional, cell-based. The conditions noted are these: time 2-4 hrs. The gist of the method: as §2
In data set [19] the test system is HepG2. Description: Induction of morphological changes in human HepG2 cells assessed as cytoskeleton damage at 32 uM after 24 hrs by SEM analysis. The data set is classed as functional, cell-based.
In data set [20] the test system is Staphylococcus aureus. The data set can be described thus: Induction of morphological changes in Staphylococcus aureus ATCC 29213 assessed as membrane damage at 1 times MIC after 60 mins by TEM analysis. Type of data set: functional, organism-based.
Data set [21] relates to HepG2. Description: Induction of morphological changes in human HepG2 cells assessed as decrease in adhesive monolayer at 32 uM after 24 hrs by inverted microscope analysis. Type of data set: functional, cell-based.
A short description of data set [22]: Drug localization in cytoplasm of human HepG2 cells assessed as fluorescent signal in presence of FITC-labelled peptide at 32 uM measured up to 8 hrs by DAPI staining based confocal microscopy. The data set is classed as ADME, subcellular. The conditions noted are these: hepg2, 8 h. The gist of the method: as §1

Active and inactive are the calls of the source. No cut-off for these calls is given here.

With H-WGEAFSAGVHRLANGGNG-NH2, the outcome in the data set with Escherichia coli [1] and in the data set on Escherichia coli [3] was Active. For the same substance, the result in the data set on HepG2 [2] was inactive.

In the case of H-WLRAFRRLVRRLARGLRR-NH2, the result with HepG2 [4], in the data set on HepG2 [5], in the data set with HepG2 [6], with Escherichia coli [7], in the data set on Escherichia coli [9] and with Staphylococcus aureus [10] was Active. The outcome with HepG2 [11], in the data set on HepG2 [12], in the data set with HepG2 [14], in the data set on HepG2 [15], with Staphylococcus aureus [16] and in the data set with HepG2 [18] was Active. Besides, the result in the data set on HepG2 [19], in the data set with Staphylococcus aureus [20] and with HepG2 [21] was Active. In addition, the Drug uptake result in data set [8], in [13] and in data set [17] was “Active” each time.

On to H-WLRAFRRLVRRLARLLRR-NH2, for which, in [22], the Drug uptake result is reported as “Not Active”.
